Experimental data as given in ChEMBL document CHEMBL1154144, “Semisynthesis and antiplasmodial activity of the quinoline alkaloid aurachin E” (J Nat Prod, 2008).
Converted amounts (≈) assume the structure as drawn. The source made the active and inactive calls. The calls are words filed in the database; no cut-off is given here.

Assays:
Plasmodium berghei [1] = assay: Antimalarial activity against Plasmodium berghei infected in mice (Mus musculus)
L929 = assay: Cytotoxicity against mouse L929 cells after 5 days by MTT assay; type: cell-based; conditions: L929, 120 h
Summary of the method: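 L929 mouse fibroblasts were exposed to serial compound dilutions, and metabolic activity was read by MTT after 5 days.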

[2] = Inhibition of respiration in bovine heart submitochondrial particles assessed as NADH oxidation; type: functional, Bos taurus
Plasmodium falciparum [3] = assay: Antiplasmodial activity against Plasmodium falciparum D6 clone after 48 hrs; type: functional, organism-based; conditions: D6, 48 h
Plasmodium falciparum [4] = assay: Antiplasmodial activity against Plasmodium falciparum W2 after 48 hrs; type: functional, organism-based; conditions: W2, 48 h
Plasmodium berghei [5] = assay: Antimalarial activity against Plasmodium berghei infected in mice (Mus musculus) at 100 mg/kg; type: functional

Row | Structure (SMILES) | IC50 [2] [µg/mL] | IC50 (Plasmodium falciparum [3]) [µg/mL] | IC50 (Plasmodium falciparum [4]) [µg/mL] | ED90 (Plasmodium berghei [1]) [mg/kg] | IC50 (L929) [µg/mL] | Activity (Plasmodium berghei [5])
1 | CC(C)=CCC/C(C)=C/CC/C(C)=C/Cc1c(C)n(O)c2ccccc2c1=O [AURACHIN C] | 0.016 (≈ 0.0422 µM) | 0.0009 (≈ 0.00237 µM) | 0.026 (≈ 0.0685 µM) |  | 1.8 (≈ 4.74 µM) | 
2 | C[C@@H]1CC[C@H]2[C@@H](C)C(=O)O[C@@H]3O[C@@]4(C)CC[C@@H]1[C@]32OO4 [ARTEMISININ] | > 8.1 | 0.0011 (≈ 0.0039 µM) | 0.00043 (≈ 0.00152 µM) |  | > 40 | 
3 | CC(C)=CCC/C(C)=C/CC/C(C)=C/Cc1c(C)n2c(=O)[nH]c3cccc(c1=O)c32 [AURACHIN E] | 1.1 (≈ 2.72 µM) | 0.0004 (≈ 0.000989 µM) | 0.013 (≈ 0.0321 µM) |  | 25 (≈ 61.8 µM) | inactive
4 | CC(C)=CCC/C(C)=C/CCC(C)(O)C1Cc2c(c(C)[n+]([O-])c3ccccc23)O1 (stereo not drawn) [AURACHIN A] | 0.028 (≈ 0.0708 µM) | > 12 | > 12 |  | 1.4 (≈ 3.54 µM) | 

The next lines start with results.

Row | IC50 [2] [µg/mL] | IC50 (Plasmodium falciparum [3]) [µg/mL] | IC50 (Plasmodium falciparum [4]) [µg/mL] | Structure (SMILES) | ED90 (Plasmodium berghei [1]) [mg/kg] | IC50 (L929) [µg/mL] | Activity (Plasmodium berghei [5])
5 | > 8.1 |  |  | CCN(CC)CCCC(C)Nc1ccnc2cc(Cl)ccc12 (stereo not drawn) [CHLOROQUINE] | 2.8 | 14 (≈ 43.8 µM) | 
6 | 0.014 (≈ 0.0369 µM) | 0.078 (≈ 0.206 µM) | 0.036 (≈ 0.0949 µM) | CC(C)=CCC/C(C)=C/CC/C(C)=C/Cc1c(O)c(C)[n+]([O-])c2ccccc12 [AURACHIN B] |  | 3.2 (≈ 8.43 µM) | 
7 | 0.018 (≈ 0.0495 µM) | 0.25 (≈ 0.688 µM) | 0.37 (≈ 1.02 µM) | CC(C)=CCC/C(C)=C/CC/C(C)=C/Cc1c(C)[nH]c2ccccc2c1=O [AURACHIN D] |  | 1.3 (≈ 3.58 µM) | 
